By ED50 is commonly meant the midpoint of the dose-response relation. The IC50 is the concentration that inhibits the measured activity by half. Lower therefore signals higher potency. Usually inhibition stands for how much of the control response was suppressed. Higher therefore signals a response far below the control.

One experiment deals with Mus musculus. As to the kind of experiment: Functional NMDA antagonist activity was confirmed in vivo in mice (intraperitoneally) using an NMDA-induced lethality assay.
Experiment [1] addresses Glutamate NMDA receptor. In words: Affinity for the NMDA receptor site was assessed by its ability to displace [3H]TCP from its binding site in rat brain. It counts as tissue-based. The gist of the method:
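Rat whole-brain crude synaptic membranes, resuspended in ice-cold 5.0 mM Tris HCl pH 7.4. Triplicate incubation 1 h at 25 °C with 2.5 nM [³H]TCP, 3 µM L-glutamate and 1 µM glycine. Nonspecific binding defined with 100 µM MK-801. Filtration on PEI-presoaked glass fiber filters, then scintillation counting. IC50 with 95% confidence limits from 5-10 concentrations.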

For experiment [2], the target named is Glutamate NMDA receptor. In words: Displacement of [3H]CPP from rat synaptic membrane glutamate NMDA receptor.
Experiment [3] addresses T1, Glutamate NMDA receptor (Rattus norvegicus) (UniProt P35439+Q00959+Q00960+Q00961+Q62645+Q8VHN2+Q9R1M7). As to the kind of experiment: Affinity for the NMDA receptor site was assessed by its ability to displace [3H]TCP from its binding site in rat brain at a concentration of 100 uM. The format is tissue-based.
Experiment [4] has as its target T1, Glutamate NMDA receptor (Rattus norvegicus). In words: Affinity for the NMDA receptor site was assessed by the ability to displace [3H]CPP from its binding site in rat synaptic membranes at a concentration of 100 uM. It counts as cell membranes. Summed up:
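Rat whole-brain crude synaptic membranes (Triton X-100 treated, frozen), in 50 mM Tris HCl pH 7.6, 0.2-0.5 mg protein. Triplicate incubation 15 min at 23 °C with 8 nM [³H]CPP. Nonspecific binding defined with 1.0 mM NMDA. Bound ligand separated by centrifugation at 48000g, then scintillation counting. Percent inhibition reported at 100 µM.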

The species entered for experiment [5] is Rattus norvegicus. In words: Effect on the decrease in volume of infarcted brain tissue in rat. The format is functional. The gist of the method: (§1)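 Male Fisher-344 rats under isoflurane, with permanent occlusion of the distal MCA plus the ipsilateral common carotid; body temperature held at 37 °C. Single iv tail-vein bolus of 3 mg/kg in 0.9% NaCl, given 5 min post-occlusion. At 24 h, cresyl violet-stained forebrain sections were taken at 400 µm intervals. Infarct volume by image analysis, mean ± SE, n=27-28 per group.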

The species named for experiment [6] is Rattus norvegicus. As to the kind of experiment: Effect on the volume of infarcted brain tissue in rat. The format is functional. The gist of the method: as §1
Setting [7] is: Mus musculus, ip, read-out: ED50.

`NC(Cc1nc2ccc(Cl)cc2n1CP(=O)(O)O)C(=O)O` (single isomer, unassigned; (-)): the ED50 with Mus musculus (setting [7]) amounted to 2.56 mg/kg. Also, the IC50 is 13600 nM at Glutamate NMDA receptor [1] and 22 nM at Glutamate NMDA receptor [2].

As for `O=C(O)C1CN(CCCP(=O)(O)O)CCN1` (stereo not given), the ED50 in the experiment with Mus musculus (setting [7]) was found to be 1 mg/kg. Consider `Cc1cc2nc(CC(N)C(=O)O)n(CP(=O)(O)O)c2cc1C` (single isomer, unassigned; (-)), for which the inhibition in experiment [3] was found to be 88.5%; in experiment [4], 99.7%. `NC(Cc1nc2cc(Br)ccc2n1CP(=O)(O)O)C(=O)OCc1ccccc1` (stereo not given): in the experiment on Mus musculus (setting [7]), the ED50 turned out to be 0.47 mg/kg. For the same compound, the IC50 is 15500 nM at Glutamate NMDA receptor [1] and 56 nM on Glutamate NMDA receptor [2].

As for `NC(Cc1nc2ccccc2n1CC(=O)O)C(=O)O` (single isomer, unassigned; (-)), the inhibition in experiment [3] was 9.5%; in experiment [4] it was 30%.

As to `NC(Cc1nc2ccccc2n1CP(=O)(O)O)C(=O)O` (stereo in doubt; 8) [listing 1 of 2 here], the inhibition in experiment [3] amounted to 29.1%; in experiment [4], 30%. As for `NC(Cc1nc2cc(Cl)c(Cl)cc2n1CP(=O)(O)O)C(=O)O` (single isomer, unassigned; (-)), in the experiment on Mus musculus (setting [7]), the ED50 is 2.58 mg/kg. For the same compound, the IC50 on Glutamate NMDA receptor [2] worked out at 18 nM. Take `CCOC(=O)C(N)Cc1nc2ccccc2n1CP(=O)(O)O` (single isomer, unassigned; (-)): the values for the inhibition in experiment [3] and in experiment [4] were 0% and 61%, respectively. `NC(Cc1nc2cc(C(F)(F)F)ccc2n1CP(=O)(O)O)C(=O)O` (stereo not given): the IC50 at Glutamate NMDA receptor [2] was 750 nM. The compound further displayed an inhibition in experiment [3] of 40%.

`NC(CCCCCP(=O)(O)O)C(=O)O` (stereo not given) [AP-7]: the ED50 in the experiment with Mus musculus (setting [7]) amounted to 37.6 mg/kg. With `O=C(O)[C@@H]1C[C@H](CP(=O)(O)O)CCN1` [SELFOTEL], the ED50 in the experiment on Mus musculus (setting [7]) worked out at 0.6 mg/kg. In experiment [4], `NC(Cc1nc2c(Cl)cccc2n1CP(=O)(O)O)C(=O)O` (single isomer, unassigned; (-)) displayed an inhibition of 81%. Compound `NC(Cc1nc2ccccc2n1CP(=O)(O)O)C(=O)O` (single isomer, unassigned; (-)) showed an ED50 in the experiment with Mus musculus of 2.04 mg/kg. For the same compound, the IC50 on Glutamate NMDA receptor [1] was found to be 11100 nM; on Glutamate NMDA receptor [2] it was 77 nM. With `NC(CCc1nc2ccccc2n1CP(=O)(O)O)C(=O)O` (stereo in doubt; 10), the 50% inhibitory concentration (IC50) on Glutamate NMDA receptor [2] is 5200 nM. Consider `NC(Cc1nc2ccccc2n1CP(=O)(O)O)C(=O)O` (stereo in doubt; 8) [listing 2 of 2 here], for which, in the experiment with Mus musculus, the ED50 turned out to be 7.91 mg/kg.

As for `N[C@H](Cc1nc2cc(Cl)ccc2n1CP(=O)(O)O)C(=O)O`, the ED50 in the experiment with Mus musculus (setting [7]) is 0.13 mg/kg. For the same compound, the results for the IC50 on Glutamate NMDA receptor [1] and at Glutamate NMDA receptor [2] were 720 nM and 7.1 nM, respectively. The Decrease in the experiment filed under Rattus norvegicus [5] was found to be 45%. Moreover, the Volume in the experiment listed under Rattus norvegicus [6] came out at 51.3 mm**3. As to `NC(Cc1nc2cccc(Cl)c2n1CP(=O)(O)O)C(=O)O` (single isomer, unassigned; (-)), the inhibition was 28.1% in experiment [3] and 73% in experiment [4].

For `NC(Cc1nc2cc(Cl)c(Cl)cc2n1CP(=O)(O)O)C(=O)O` (single isomer, unassigned; (+)), the 50% inhibitory concentration (IC50) at Glutamate NMDA receptor [2] worked out at 1000 nM. For `NC(Cc1nc2ccccc2n1CCP(=O)(O)O)C(=O)O` (single isomer, unassigned; (-)), the results for the inhibition in experiment [3] and in experiment [4] were 9.5% and 39%, respectively.

As to `NC(Cc1nc2cc(Cl)ccc2n1CP(=O)(O)O)C(=O)OCc1ccccc1` (stereo not given), the IC50 at Glutamate NMDA receptor [1] is 46500 nM; at Glutamate NMDA receptor [2] it was 150 nM. `NC(CCc1nc2ccccc2n1CP(=O)(O)O)C(=O)O` (single isomer, unassigned; (-)) came in with an IC50 at Glutamate NMDA receptor [2] of 6800 nM. That is a single-digit micromolar value.
